The structures appear in SMILES notation. Active and inactive are the calls of the source. The calls are words filed in the database; no cut-off is given here.

For assay [1], the target named is T1, Transient receptor potential cation channel subfamily V member 1 (Homo sapiens, UniProt Q8NER1). As to the kind of experiment: Displacement of [3H]RTX from recombinant human TRPV1 expressed in CHO cells incubated for 60 mins by liquid scintillation counter. The assay is classed as cell-based. A digest of the protocol: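 Pellets from human TRPV1 CHO cells (Tet-Off, induced 48 h) in DPBS with Ca2+/Mg2+ and BSA 0.25 mg/mL. Incubated with [3H]RTX 100 pM and varied competitor, 60 min at 37 °C. Nonspecific binding defined with unlabelled RTX 100 nM. Chilled, glycoprotein added, membranes pelleted by centrifugation, scintillation counted. Ki from Hill equation fit. Mean of ≥3 experiments.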
T1 sequence (Q8NER1 whole entry): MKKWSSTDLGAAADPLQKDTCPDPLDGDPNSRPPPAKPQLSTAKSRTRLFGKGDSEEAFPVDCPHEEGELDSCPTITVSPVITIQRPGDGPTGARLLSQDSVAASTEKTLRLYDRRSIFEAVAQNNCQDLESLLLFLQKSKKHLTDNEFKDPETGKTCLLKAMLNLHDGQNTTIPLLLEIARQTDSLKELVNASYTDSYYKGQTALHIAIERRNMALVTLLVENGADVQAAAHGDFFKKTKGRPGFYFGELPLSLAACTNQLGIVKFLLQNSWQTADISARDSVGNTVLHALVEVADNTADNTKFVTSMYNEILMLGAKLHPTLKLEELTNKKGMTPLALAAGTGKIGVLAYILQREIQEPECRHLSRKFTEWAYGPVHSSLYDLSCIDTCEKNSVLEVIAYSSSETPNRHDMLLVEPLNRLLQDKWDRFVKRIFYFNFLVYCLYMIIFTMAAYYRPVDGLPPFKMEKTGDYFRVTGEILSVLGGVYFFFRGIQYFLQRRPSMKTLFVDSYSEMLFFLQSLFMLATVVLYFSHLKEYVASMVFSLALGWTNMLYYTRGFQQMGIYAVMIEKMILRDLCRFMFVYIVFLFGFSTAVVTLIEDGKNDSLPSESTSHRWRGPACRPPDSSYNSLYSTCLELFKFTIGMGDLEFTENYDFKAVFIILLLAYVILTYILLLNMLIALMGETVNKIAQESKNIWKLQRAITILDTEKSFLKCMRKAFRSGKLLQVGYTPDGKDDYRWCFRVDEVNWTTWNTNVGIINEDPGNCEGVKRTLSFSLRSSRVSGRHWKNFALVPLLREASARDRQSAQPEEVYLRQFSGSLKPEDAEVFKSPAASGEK

Assay [2] concerns the target T1, Transient receptor potential cation channel subfamily V member 1. Description: Agonist activity at recombinant human TRPV1 expressed in CHO cells assessed as increase in calcium uptake incubated for 5 mins in presence of 45Ca2+ and capsaicin by liquid scintillation counter. The assay is classed as cell-based.
Assay [3] has as its target Mu-type opioid receptor (Homo sapiens, UniProt P35372). As to the kind of experiment: Displacement of [3H]-DAMGO from full length human MOR expressed in chem5 cells incubated for 60 mins by liquid scintillation counter. In kind it is cell-based. On the technique in general: In a radioligand displacement assay an active substance lowers the binding of a labelled ligand.

The test system of assay [4] is Mus musculus. As to the kind of experiment: Antinociceptive activity in ICR mouse assessed as reduction in paw licking time at 30 mg/kg, ip pretreated for 30 mins followed by formalin treatment and measures after 0 to 5 mins by formalin test relative to control. The assay is classed as functional. In outline: (§1)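 Male ICR mice, 20-25 g. Compound i.p. 30 min before 20 μL of 2% formalin in 0.9% saline into dorsal right hindpaw. Licking time scored at 0-5 min (early) and 20-30 min (late) and expressed as % decrease versus vehicle. n = 3-4, mean ± SEM.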

Assay [5] has as its system Mus musculus. Description: Antinociceptive activity in ICR mouse assessed as reduction in capsaicin-induced paw licking at 20 mg/kg, ip pretreated for 30 mins followed by capsaicin treatment and measured for 5 mins relative to control. In kind it is functional. In outline: (§2)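 Male ICR mice, 20-25 g, 3-4 per group. Pretreated i.p. with compound or vehicle 30 min before intraplantar capsaicin 3 μg/paw in 10 μL into right hind paw. Licking time recorded for 5 min and expressed as % inhibition versus vehicle. Mean ± SEM.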

The subject of assay [6] is Mus musculus. Description: Antinociceptive activity in ICR mouse assessed as reduction in paw licking time at 30 mg/kg, ip pretreated with 10 mg/kg, ip mu opioid receptor antagonist, naloxone 15 mins prior to compound treatment and 30 mins later treated with formalin and measured after 0 to 5 mins by formalin test relative to control. The assay is classed as functional. A digest of the protocol:
(§3)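 Male ICR mice, 20-25 g, 3-4 per group. Naloxone 10 mg/kg i.p. given 15 min before test article or vehicle i.p. Formalin paw test 30 min later: 20 μL of 2% formalin into right hindpaw. Licking scored at 0-5 min and 20-30 min and compared with vehicle. Mean ± SEM.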

Assay [7] deals with Mus musculus. Description: Antinociceptive activity in ICR mouse assessed as reduction in paw licking time at 30 mg/kg, ip pretreated for 30 mins followed by formalin treatment and measures after 20 to 30 mins by formalin test relative to control. The assay is classed as functional. A digest of the protocol:
as §1

Assay [8] concerns Mus musculus. As to the kind of experiment: Antinociceptive activity in ip dosed ICR mouse assessed as reduction in pain response of paw licking and biting pretreated for 30 mins followed by formalin treatment and measures after 20 to 30 mins by formalin test. In kind it is functional. A digest of the protocol: (§4)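 Male ICR mice, 20-25 g, 6-8 per group. Compound i.p. 30 min before 20 μL of 2% formalin in 0.9% saline into dorsal right hindpaw. Licking and biting time summed per 5 min block over 30 min. Early phase 0-5 min, late phase 20-30 min. ED50 derived from dose-response.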

Assay [9] has as its system Mus musculus. As to the kind of experiment: Antinociceptive activity in ICR mouse assessed as reduction in paw licking time at 30 mg/kg, ip pretreated with 10 mg/kg, ip mu opioid receptor antagonist, naloxone 15 mins prior to compound treatment and 30 mins later treated with formalin and measured after 20 to 30 mins by formalin test relative to control. The assay is classed as functional. A digest of the protocol: as §3

The test system of assay [10] is Mus musculus. Description: Antinociceptive activity in ip dosed ICR mouse assessed as reduction in capsaicin-induced paw licking pretreated for 30 mins followed by capsaicin treatment and measured for 5 mins. In kind it is functional, organism-based. In outline: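 Male ICR mice, 20-25 g, in groups of 3-4. Compound or vehicle given i.p. 30 min before intraplantar capsaicin (3 μg/paw in 10 μl) into the right hind paw. Time spent licking the injected paw is recorded over 5 min. Results are given as mean ± SEM and compared with vehicle.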

In assay [11] the test system is Mus musculus. Description: Antinociceptive activity in ICR mouse assessed as reduction of pain behaviour at 40 mg/kg, ip pretreated for 30 mins followed by formalin treatment and measured after 20 to 30 mins by formalin test. In kind it is functional, organism-based. In outline:
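Male ICR mice, 20-25 g, in groups of 6-8. Compound given i.p. 30 min before 20 μL of 2% formalin in 0.9% saline injected into the dorsal right hindpaw. Licking and biting time is summed in 5-min blocks over 30 min. Late phase is 20-30 min after injection.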

Assay [12] concerns Mus musculus. As to the kind of experiment: Antinociceptive activity in ip dosed ICR mouse assessed as reduction in pain response of paw licking and biting pretreated for 30 mins followed by formalin treatment and measures after 0 to 5 mins by formalin test. The assay is classed as functional. In outline:
as §4

The subject of assay [13] is Mus musculus. As to the kind of experiment: Antinociceptive activity in ICR mouse assessed as reduction in capsaicin-induced paw licking at 40 mg/kg, ip pretreated for 30 mins followed by capsaicin treatment and measured for 5 mins relative to control. In kind it is functional. A digest of the protocol:
as §2

Assay [14] deals with T1, Transient receptor potential cation channel subfamily V member 1. Description: Antagonist activity at recombinant human TRPV1 expressed in CHO cells assessed as as inhibition of capsaicin-induced calcium uptake incubated for 5 mins in presence of 45Ca2+ by liquid scintillation counter. In kind it is cell-based. A digest of the protocol:
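CHO cells stably expressing human TRPV1 (Tet-Off) induced 48 h in tetracycline-free medium. Uptake run in DMEM with BSA 0.25 mg/mL and 45Ca2+ 37 kBq/mL, with capsaicin 30 nM plus increasing test concentrations, 5 min at 37 °C. Cells washed, lysed in RIPA, counted. Four wells per point, Hill fit. ID50 converted to Ki by Cheng-Prusoff. Mean of ≥3 experiments.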

Chain of Mu-type opioid receptor (P35372 whole entry): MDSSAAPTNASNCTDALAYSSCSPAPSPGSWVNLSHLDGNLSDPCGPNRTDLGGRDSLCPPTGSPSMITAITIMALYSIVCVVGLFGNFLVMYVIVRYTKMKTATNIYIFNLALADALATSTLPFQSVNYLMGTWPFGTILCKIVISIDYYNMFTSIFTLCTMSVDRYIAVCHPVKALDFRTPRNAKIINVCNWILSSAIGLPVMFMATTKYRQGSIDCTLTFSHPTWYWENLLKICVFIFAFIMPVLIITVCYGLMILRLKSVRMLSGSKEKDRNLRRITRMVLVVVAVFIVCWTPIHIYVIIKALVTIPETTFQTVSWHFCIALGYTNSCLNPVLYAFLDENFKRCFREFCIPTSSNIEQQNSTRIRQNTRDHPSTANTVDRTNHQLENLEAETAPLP

For the compound `CN(C)C1(Cc2ccccc2)CCN(c2cc(C(F)(F)F)ccc2CNC(=O)Nc2ccc(CNS(N)(=O)=O)c(F)c2)CC1`, the results for the Ki in [1] and in assay [3] were 15.3 nM and 72.4 nM, respectively. Further, in assay [2] (cho), the EC50 (commonly the concentration at which the effect is half-maximal) is “Not Active”.
On the same counts, the results for `CN(C)C1(Cc2ccccc2)CCN(c2cc(C(F)(F)F)ccc2CNC(=O)Nc2ccc(CO)c(F)c2)CC1` are 27.9 nM, 240 nM and “Not Active”.
For `CC1CCN(c2nc(C(F)(F)F)ccc2CNC(=O)[C@@H](C)c2ccc(NS(C)(=O)=O)c(F)c2)CC1` (racemic), the Ki (usually the dissociation constant of the complex between target and ligand, obtained from inhibition or displacement) in assay [1] came to 7.9 nM. The 50% effective concentration (EC50) entry in assay [2] (cho) is recorded as “Not Active”.
On to `CN(C)C1(Cc2ccccc2)CCN(c2cc(C(F)(F)F)ccc2CNC(=O)Nc2cccc3ncccc23)CC1`, for which the Ki in [1] stood at 10.8 nM; in assay [3], 29 nM. For the same compound, the figures for the inhibition in vivo at 30 mg/kg in [4] and in assay [7] were 52.5% and 90.2%, respectively. Further, in assay [5], the inhibition in vivo – broadly, the relative decrease from the control value, in per cent – at 20 mg/kg worked out at 64.8%. Besides, the “inhibition (INH)” value in assay [6] turned out to be 5.7%; in assay [9], 47.9%. For the same compound, the Activity entry in [8] and in assay [12] was “Dose-dependent effect” each time. The ED50 (as a rule, the dose that gives a 50% effect, or the effect in half of the subjects) in [8] is 10.5 mg/kg; in [12], 23.9 mg/kg. The concentration for a half-maximal effect (EC50) result in assay [2] (cho) was “Not Active”. In addition, the inhibition entry in assay [10] is “Dose-dependent effect”. Further, the inhibition entry in assay [11] was “Active”. Besides, the inhibition in vivo at 40 mg/kg in [13] stood at 89.6%.
As to `CN(C)C1(Cc2ccccc2)CCN(c2cc(C(F)(F)F)ccc2CNC(=O)Nc2cccc3c(=O)[nH]ccc23)CC1`, the Ki in assay [1] is 111 nM; in assay [14], “Not Active”; in assay [3], 105 nM. Besides, the EC50 in assay [2] (read-out: EC50) amounted to 43.7 nM.
Turning to `CN(C)C1(Cc2ccccc2)CCN(c2cc(C(F)(F)F)ccc2CNC(=O)Nc2ccc3ccncc3c2)CC1`, the figures for the Ki in [1] and in assay [3] were 7.33 nM and 177 nM, respectively. The EC50 entry in [2] (cho) was “Not Active”.
Regarding `CN(C)C1(Cc2ccccc2)CCN(c2cc(C(F)(F)F)ccc2CNC(=O)Nc2ccc(NS(C)(=O)=O)c(F)c2)CC1`, the Ki in assay [1] came out at 1160 nM; in assay [3] it was 368 nM. In assay [14], the inhibition result was “Active”. Also, the EC50 entry in assay [2] (cho) is recorded as “Not Active”.
Consider `CC(C(=O)NCc1ccc(C(F)(F)F)cc1N1CCC(Cc2ccccc2)(N(C)C)CC1)c1ccc(NS(C)(=O)=O)c(F)c1` (configuration not stated), for which the Ki in assay [1] was 3.79 nM; in assay [3], 428 nM. For the same compound, the EC50 result in assay [2] (cho) is “Not Active”.
The corresponding values for `CN(C)C1(Cc2ccccc2)CCN(c2cc(C(F)(F)F)ccc2CNC(=O)Nc2cccc3c2CC(O)CC3)CC1` (configuration not stated) are 0.95 nM, 261 nM and “Not Active”.
The corresponding values for `CN(C)C1(Cc2ccccc2)CCN(c2cc(C(F)(F)F)ccc2CNC(=O)Nc2cccc3ccncc23)CC1` are 12.3 nM, 205 nM and “Not Active”.
The corresponding values for `CN(C)C1(Cc2ccccc2)CCN(c2cc(C(F)(F)F)ccc2CNC(=O)NCc2ccc(NS(C)(=O)=O)c(F)c2)CC1` are 266 nM, 76.2 nM and “Not Active”.
With `CN(C)C1(Cc2ccccc2)CCN(c2cc(C(F)(F)F)ccc2CNC(=O)Nc2cccc3cnccc23)CC1`, the Ki in assay [1] came to 0.67 nM; in assay [3] it was 507 nM. Moreover, in assay [2] (cho), the EC50 result was “Not Active”.
Regarding `CN(C)C1(Cc2ccccc2)CCN(c2cc(C(F)(F)F)ccc2CNC(=O)Nc2ccc3cccnc3c2)CC1`, the inhibitory constant (Ki) in assay [1] turned out to be 14.1 nM; in assay [3], 166 nM. Also, the EC50 entry in [2] (cho) is “Not Active”.
The corresponding values for `CN(C)C1(Cc2ccccc2)CCN(c2cc(C(F)(F)F)ccc2CNC(=O)Nc2cccc3[nH]c(=O)ccc23)CC1` are 1.67 nM, 240 nM and “Not Active”.
The corresponding values for `CN(C)C1(Cc2ccccc2)CCN(c2cc(C(F)(F)F)ccc2CNC(=O)Nc2ccc3cnccc3c2)CC1` are 62 nM, 17 nM and “Not Active”.
For `CN(C)C1(Cc2ccccc2)CCN(c2cc(C(F)(F)F)ccc2CNC(=O)Nc2ccc3c(c2)OCC3)CC1`, the inhibition constant (Ki) was determined as 41.4 nM in assay [1] and 225 nM in assay [3]. Further, the EC50 entry in assay [2] (cho) was “Not Active”.
Take `CN(C)C1(Cc2ccccc2)CCN(c2cc(C(F)(F)F)ccc2CNC(=O)Nc2cccc3ccc(O)cc23)CC1`: the Ki in assay [1] is 0.46 nM; in [3], 137 nM. Further, the EC50 entry in assay [2] (cho) is “Not Active”.
On the same counts, the results for `CN(C)C1(Cc2ccccc2)CCN(c2cc(C(F)(F)F)ccc2CNC(=O)Nc2ccc(CNS(C)(=O)=O)c(F)c2)CC1` are 16.4 nM, 322 nM and “Not Active”.

Source of the values: ChEMBL document CHEMBL4406835, “Discovery of dual-acting opioid ligand and TRPV1 antagonists as novel therapeutic agents for pain” (Eur J Med Chem, 2019).
